The source of these data is ChEMBL document CHEMBL3817732, “Rational Design of Calpain Inhibitors Based on Calpastatin Peptidomimetics” (J Med Chem, 2016).

Assay [1] addresses Procathepsin L (Homo sapiens) (UniProt P07711). Nature of the assay: Inhibition of human liver cathepsin L assessed as cleavage of Z-FR-AMC at 100 uM by fluorescence spectrometer.
For a further assay, the target named is T1, Papain (Carica papaya) (UniProt P00784).
T1 sequence (whole entry): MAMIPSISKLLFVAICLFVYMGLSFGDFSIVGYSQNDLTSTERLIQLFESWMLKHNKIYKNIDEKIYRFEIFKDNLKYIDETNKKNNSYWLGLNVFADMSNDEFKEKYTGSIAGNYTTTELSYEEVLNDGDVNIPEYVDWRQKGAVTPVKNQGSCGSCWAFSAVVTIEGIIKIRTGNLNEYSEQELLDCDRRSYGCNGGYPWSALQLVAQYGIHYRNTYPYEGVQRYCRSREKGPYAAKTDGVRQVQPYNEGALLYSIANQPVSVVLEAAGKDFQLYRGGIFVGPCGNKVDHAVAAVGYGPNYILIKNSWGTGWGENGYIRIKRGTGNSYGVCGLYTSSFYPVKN
Nature of the assay: Inhibition of papaya papain assessed as cleavage of (EDANS)-EPLFAERK-(DABCYL) at 100 uM by fluorescence spectrometer.

Assay [2] is filed under the species Rattus norvegicus. Nature of the assay: Activation of rat recombinant calpain-1 protease core expressed in Escherichia coli BL21(DE3) assessed as cleavage of (EDANS)-EPLFAERK-(DABCYL) at 100 uM in presence of CaCl2 by fluorescence spectrometer.
Assay [3] is filed under the species Rattus norvegicus. Nature of the assay: Inhibition of rat calpain-1 assessed as cleavage of (EDANS)-EPLFAERK-(DABCYL) at 100 uM in presence of CaCl2 by fluorescence spectrometer relative to control.
The species entered for assay [4] is Rattus norvegicus. Nature of the assay: Inhibition of rat recombinant C-terminal His-tagged calpain-2 expressed in Escherichia coli BL21(DE3) assessed as cleavage of (EDANS)-EPLFAERK-(DABCYL) at 100 uM in presence of CaCl2 by fluorescence spectrometer relative to control.
Assay [5] in a line: Mixed-type inhibition of rat recombinant C-terminal His-tagged calpain-2 expressed in Escherichia coli BL21(DE3) using (EDANS)-EPLFAERK-(DABCYL) as substrate assessed as enzyme/substrate/inhibitor complex in presence of CaCl2 by Michaelis-Menten plot analysis.
Assay [6] can be described thus: Mixed-type inhibition of rat recombinant C-terminal His-tagged calpain-2 expressed in Escherichia coli BL21(DE3) using (EDANS)-EPLFAERK-(DABCYL) as substrate assessed as enzyme/inhibitor complex in presence of CaCl2 by Michaelis-Menten plot analysis.
A short description of assay [7]: Competitive inhibition of rat recombinant C-terminal His-tagged calpain-2 expressed in Escherichia coli BL21(DE3) using (EDANS)-EPLFAERK-(DABCYL) as substrate assessed as enzyme/inhibitor complex in presence of CaCl2 by Michaelis-Menten plot analysis.
For assay [8], the species on record is Rattus norvegicus. Nature of the assay: Binding affinity to rat recombinant C-terminal His-tagged calpain-2 C105S mutant expressed in Escherichia coli BL21(DE3) at 25 to 50 uM in presence of CaCl2 and trypsin by MALDI-TOFpeptide fingerprinting method. In outline: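 The mixture is exposed to long-wave UV for 2.5 h, with a DMSO control. Photoadducts are tryptically digested and identified by MALDI-TOF mass fingerprinting.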

Assay [9] can be described thus: Competitive inhibition of porcine erythrocyte calpain-2 using Suc-Leu-Tyr-AMC as substrate. Further details: species or system Sus scrofa.
The species entered for assay [10] is Rattus norvegicus. Nature of the assay: Inhibition of rat recombinant calpain-1 protease core expressed in Escherichia coli BL21(DE3) assessed as cleavage of (EDANS)-EPLFAERK-(DABCYL) at 100 uM in presence of CaCl2 by fluorescence spectrometer.
Assay [11] is described as follows: Inhibition of calpain-1 (unknown origin) using H-Glu(Edans)-Pro-Leu-Phe-Ala-Glu-Arg-Lys(Dabcyl)-OH as substrate measured every 13 secs for 1 hr by fluorescence assay. Further details: […].
Assay [12] can be described thus: Non-competitive inhibition of rat recombinant C-terminal His-tagged calpain-2 expressed in Escherichia coli BL21(DE3) using (EDANS)-EPLFAERK-(DABCYL) as substrate assessed as enzyme/substrate/inhibitor complex in presence of CaCl2 by Michaelis-Menten plot analysis.
The nature of assay [13]: Non-competitive inhibition of rat recombinant C-terminal His-tagged calpain-2 expressed in Escherichia coli BL21(DE3) using (EDANS)-EPLFAERK-(DABCYL) as substrate assessed as enzyme/inhibitor complex in presence of CaCl2 by Michaelis-Menten plot analysis.

By inhibition is commonly meant the share of the control response that was lost under treatment. One may read the Ki as a dissociation constant, usually derived from enzyme kinetics or from competition with a known ligand.

The source made the active and inactive calls. The rule behind the calls is not given here. Some results are limits rather than exact numbers.

Chain of Procathepsin L (Homo sapiens) (P07711 114-333 limits assumed): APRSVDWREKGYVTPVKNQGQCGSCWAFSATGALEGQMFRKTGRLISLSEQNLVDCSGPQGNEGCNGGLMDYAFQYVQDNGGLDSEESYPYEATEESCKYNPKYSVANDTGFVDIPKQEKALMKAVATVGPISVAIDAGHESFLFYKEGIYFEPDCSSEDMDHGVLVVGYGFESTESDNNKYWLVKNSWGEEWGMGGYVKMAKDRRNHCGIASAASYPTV

As to `C[C@@H]1NC(=O)[C@H](CCCN)NC(=O)CNC(=O)[C@H](CO)NC(=O)CNC(=O)[C@@H]2CCCN2[C@@H]1C(=O)NC(C)(C)C`, the inhibition in [1] is above 85%; in the assay filed under Rattus norvegicus [3], 38%; in the assay listed under Rattus norvegicus [4] it was 78%. Also, the inhibition entry on Papain (Carica papaya) was “inactive”. In addition, the outcome in the assay listed under Rattus norvegicus [2] was Active. For the same compound, the Ki stood at 45.6 µM in assay [5] and 20.3 µM in [6].
For the compound `CC(C)C[C@H](/N=C1\N[C@@H](C)[C@@H](C(=O)NC(C)(C)C)N2CCC[C@H]12)C(=O)N[C@@H](CCCCN)C(=O)NCC(=O)O`, the inhibition (in [1]; in the assay listed under Rattus norvegicus [4]) was above 85% in each case. Further, on Papain (Carica papaya), the inhibition result is “inactive”. In addition, the outcome in the assay listed under Rattus norvegicus [2] was Active. For the same compound, in the assay listed under Rattus norvegicus [3], the inhibition result was “Active”. Also, the Ki in assay [7] worked out at 12.2 µM.
With `CC(C)[C@H](NC(=O)C/N=C1\N[C@@H](C)[C@@H](C(=O)NC(C)(C)C)N2CCC[C@H]12)C(=O)N[C@H](CCCN)C(=O)O`, the inhibition in assay [1] stood at 17%; in the assay filed under Rattus norvegicus [4] it was 79%.
Take `CC(C)C[C@H](NC(=O)C/N=C1\N[C@@H](CSC2CC(=O)N(c3cccc(C(=O)c4ccccc4)c3)C2=O)[C@@H](C(=O)NC(C)(C)C)N2CCC[C@H]12)C(=O)N[C@H](CCCN)C(=O)O` (stereo partly specified): the inhibition result in the assay filed under Rattus norvegicus [8] and in the assay listed under Rattus norvegicus [4] was “Active” in each case.
As for `CC(C)C[C@@H]1NC(=O)[C@H](C)NC(=O)CNC(=O)[C@@H]2CCCN2[C@H](C(=O)NC(C)(C)C)[C@H](CSC2CC(=O)N(c3cccc(C(=O)c4ccccc4)c3)C2=O)NC(=O)[C@H](CCCCN)NC1=O` (stereo partly specified), the inhibition entry in the assay listed under Rattus norvegicus [8] and in the assay listed under Rattus norvegicus [4] was “Active” in each case.
For `CC[C@H](C)[C@H](NC(=O)C/N=C1\N[C@@H](C)[C@@H](C(=O)NC(C)(C)C)N2CCC[C@H]12)C(=O)N[C@H](CCCN)C(=O)O`, the inhibition in the assay filed under Rattus norvegicus [3] came to 14%; in the assay listed under Rattus norvegicus [4], 67%.
With `C[C@@H]1N/C(=N\CC(=O)N[C@@H](Cc2ccccc2)C(=O)N[C@H](CCCN)C(=O)O)[C@H]2CCCN2[C@@H]1C(=O)NC(C)(C)C`, the inhibition came to 28% in the assay filed under Rattus norvegicus [3] and 39% in the assay filed under Rattus norvegicus [4].
For the compound H-DPMSSTYIEELGKREVTIPPKYRELLA-OH, the Ki in assay [9] is 8.7 nM; in assay [7] it was 0.0168 µM.
On to `CC(C)C[C@@H]1NC(=O)[C@H](C)NC(=O)CNC(=O)[C@@H]2CCCN2[C@H](C(=O)NC(C)(C)C)[C@H](C)NC(=O)[C@H](CCCCN)NC1=O`, for which the values for the inhibition (in assay [1]; in the assay listed under Rattus norvegicus [3]; in the assay filed under Rattus norvegicus [4]) were above 85%, 45% and 84%, respectively. In addition, on Papain (Carica papaya), the inhibition entry was “inactive”. The inhibition entry in the assay filed under Rattus norvegicus [10] was “Active”. Further, in [7], the Ki worked out at 16.6 µM.
`CC[C@H](C)[C@H](NC(C)=O)C(=O)N1CCC[C@H]1C(=O)N1CCC[C@H]1C(=O)N[C@@H](CCCCN)C(=O)N[C@@H](Cc1ccc(O)cc1)C(=O)N[C@H]1CSSC[C@@H](C(N)=O)NC(=O)[C@H](CC(C)C)NC(=O)[C@H](CC(C)C)NC(=O)[C@H](CCC(=O)O)NC1=O`: the Ki in assay [11] turned out to be 10.2 µM.
Regarding `C[C@H](NC(=O)C/N=C1\N[C@@H](C)[C@@H](C(=O)NC(C)(C)C)N2CCC[C@H]12)C(=O)N[C@H](CCCN)C(=O)O`, the inhibition in the assay listed under Rattus norvegicus [3] turned out to be 54%; in the assay filed under Rattus norvegicus [4], 66%.
For the compound `CC(C)C[C@@H](NC(=O)C/N=C1\N[C@@H](C)[C@@H](C(=O)NC(C)(C)C)N2CCC[C@H]12)C(=O)N[C@H](CCCN)C(=O)O`, the results for the inhibition (in [1]; in the assay filed under Rattus norvegicus [4]) were above 32% and 16%, respectively. Besides, the Ki in assay [12] turned out to be 119 µM; in [13], 154 µM. For the same compound, the inhibition entry on Papain (Carica papaya) is “inactive”. In addition, the inhibition entry in the assay filed under Rattus norvegicus [3] and in the assay listed under Rattus norvegicus [10] was “Active” each time.
